Results pooled from the literature.
Compare with care: the assays were run in different laboratories.
Cell line: MV4-11
Read-out: cell growth or viability

Structure (SMILES)	method	time	quantity	value
Cc1n[nH]c2ccc3nc(-c4ccc(C(=O)NCCN(C)C)cc4)c4c(c3c12)CCC(C)(C)C4	resazurin	72 h	GI50	0.223 µM
c1cc(N2CCCCC2)ccc1Nc1cc2ncc(OCC3CCNCC3)nc2cc1-c1ccc(N2CCCCC2)cc1	XTT	7 days	EC50	3 µM
O=C(NO)c1ccc(Cn2cnc3c(Nc4ccc(F)c(Cl)c4)ncnc32)cc1	MTT	72 h	IC50	1.14 µM
COc1cc(-c2cc(C(C)=O)n3ccccc23)c(OC)cc1Cn1ccnc1	ATP luminescence		IC50	0.07 µM
Nc1ccccc1NC(=O)c1ccc(Cn2cnc3c(Nc4ccc(Cl)cc4)ncnc32)cc1	MTT	72 h	IC50	0.59 µM
O=C(NCCN1CCCC1)c1ccc(-c2nc3ccc4[nH]ncc4c3c3c2CCCC3)c(F)c1	resazurin	72 h	GI50	0.208 µM
Cc1cc2c(C(N)=O)cccc2n1-c1nc2c(c(NCc3ccccc3)n1)CCCN2		72 h	IC50	0.3 µM
c1cc(N2CCC(N3CCOCC3)CC2)ccc1Nc1ccc2ncc(OCC3CCNCC3)nc2c1	XTT	7 days	EC50	≥ 28 µM
O=C(NO)c1ccc(Cn2cnc3c(Nc4ccc(Br)cc4F)ncnc32)cc1	MTT	72 h	IC50	0.77 µM
CC(C)Cc1ccc([C@H](C)C(=O)O)cc1	MTT	72 h	IC50	277 µM
COc1ccc(Nc2ncnc3c2ncn3Cc2ccc(C(=O)NO)cc2)cc1	MTT	72 h	IC50	0.58 µM
Cc1n[nH]c2ccc3nc(-c4ccc(C(=O)NCCN(C)C)nc4)c4c(c3c12)CCCCC4	resazurin	72 h	GI50	0.181 µM
Nc1cccc(-c2ccc3ncc(OCC4CCNCC4)nc3c2)c1	XTT	7 days	EC50	≥ 28 µM
Cc1sc2c(c1C)C(c1ccc(Cl)cc1)=N[C@@H](CC(=O)NCCCCNC(=O)COc1cccc3c1C(=O)N(C1CCC(=O)NC1=O)C3=O)c1nnc(C)n1-2 (stereo partly shown)	CCK-8	72 h	IC50	0.52 µM
Cc1n[nH]c2ccc3nc(-c4ccc(C(=O)N(C)CCN(C)C)cc4)c4c(c3c12)CCC(C)(C)C4	resazurin	72 h	GI50	0.258 µM
Fc1ccc(Oc2ccc(Nc3ccc4ncc(OCC5CCNCC5)nc4c3)cc2)cc1	XTT	7 days	EC50	0.96 µM
